One experiment concerns Calu-1. The experiment in a line: Cell cycle arrest in human Calu1 cells assessed as increase in accumulation at S phase at 1.8 uM treated 18 hrs post serum-starvation measured after 18 hrs in presence of fresh medium containing FBS by propidium iodide staining based flow cytometry relative to control. Format: functional. On the technique in general: Flow cytometry measures light scatter and fluorescence of single cells or particles in a stream.

Experiment [1] deals with A549. Description: Cell cycle arrest in human A549 cells assessed as accumulation at G2/M phase at 1.6 uM treated 32 hrs post mimosine addition measured after 18 hrs in presence of fresh medium by propidium iodide staining based flow cytometry (reference value: 14%). In kind it is functional.
For experiment [2], the system named is A549. Description: Up regulation of cyclin-B1 expression in human A549 cells at 0.8 to 1.6 uM measured after 18 hrs by Western blot analysis. In kind it is functional, cell-based.
The next experiment deals with T1, Cytochrome P450 1B1 (Homo sapiens, UniProt Q16678).
T1 sequence (Q16678 whole entry): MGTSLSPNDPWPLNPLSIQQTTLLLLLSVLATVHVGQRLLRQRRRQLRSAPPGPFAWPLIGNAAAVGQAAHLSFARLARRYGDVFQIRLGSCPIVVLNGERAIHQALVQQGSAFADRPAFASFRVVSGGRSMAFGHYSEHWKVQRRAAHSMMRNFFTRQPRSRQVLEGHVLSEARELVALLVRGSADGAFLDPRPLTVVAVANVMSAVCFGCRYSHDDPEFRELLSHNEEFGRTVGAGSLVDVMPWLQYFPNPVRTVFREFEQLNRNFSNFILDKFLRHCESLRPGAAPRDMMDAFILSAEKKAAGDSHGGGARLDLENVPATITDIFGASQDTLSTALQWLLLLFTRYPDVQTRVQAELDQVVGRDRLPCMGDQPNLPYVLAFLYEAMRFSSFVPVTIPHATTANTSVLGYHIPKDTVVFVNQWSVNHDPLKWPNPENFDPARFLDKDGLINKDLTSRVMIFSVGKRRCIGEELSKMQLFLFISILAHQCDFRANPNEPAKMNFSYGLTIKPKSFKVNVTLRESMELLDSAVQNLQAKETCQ
Description: Inhibition of recombinant human CYP1B1 expressed in baker's yeast-derived microsomes using 7-ethoxyresorufin as substrate by fluorescence assay.

A further experiment concerns the target Tubulin (Sus scrofa) (UniProt P02554+P02550). Description: Inhibition of porcine tubulin polymerization incubated for 1 min by fluorescence based assay. Format: protein assay. The method in brief:
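Compounds added from 10x stocks in duplicate and warmed at 37°C ≤1 min. Ice-cold tubulin pre-mix then added. Fluorescent reporter read at ex 360/em 460 nm for 60 min. Paclitaxel served as enhancer control, CaCl2 as inhibitor control.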

In experiment [3] the test system is A549. Description: Cell cycle arrest in human A549 cells assessed as ratio of G1 to S phase at 1.6 uM treated 32 hrs post mimosine addition measured after 18 hrs in presence of fresh medium by propidium iodide staining based flow cytometry (reference value: 2.5). In kind it is functional.
Experiment [4] relates to T47D. Description: cells. The note with it: Homo sapiens, 72 h.
Experiment [5] relates to T47D. Description: Cell cycle arrest in human T47D cells assessed as increase in accumulation at S phase at 1.5 uM treated 18 hrs post serum-starvation measured after 18 hrs in presence of fresh medium containing FBS by propidium iodide staining based flow cytometry relative to control. Format: functional.

Each structure is given as a SMILES string. pEC50, pIC50: −log10 of the molar value. Active and inactive are the calls of the source. No cut-off for these calls is given here.

This note sets out measurements from ChEMBL document CHEMBL4480390, “Cink4T, a quinazolinone-based dual inhibitor of Cdk4 and tubulin polymerization, identified via ligand-based virtual screening, for efficient anticancer therapy” (Eur J Med Chem, 2019).

Tubulin (Sus scrofa), sequence (P02550 whole entry, looked up): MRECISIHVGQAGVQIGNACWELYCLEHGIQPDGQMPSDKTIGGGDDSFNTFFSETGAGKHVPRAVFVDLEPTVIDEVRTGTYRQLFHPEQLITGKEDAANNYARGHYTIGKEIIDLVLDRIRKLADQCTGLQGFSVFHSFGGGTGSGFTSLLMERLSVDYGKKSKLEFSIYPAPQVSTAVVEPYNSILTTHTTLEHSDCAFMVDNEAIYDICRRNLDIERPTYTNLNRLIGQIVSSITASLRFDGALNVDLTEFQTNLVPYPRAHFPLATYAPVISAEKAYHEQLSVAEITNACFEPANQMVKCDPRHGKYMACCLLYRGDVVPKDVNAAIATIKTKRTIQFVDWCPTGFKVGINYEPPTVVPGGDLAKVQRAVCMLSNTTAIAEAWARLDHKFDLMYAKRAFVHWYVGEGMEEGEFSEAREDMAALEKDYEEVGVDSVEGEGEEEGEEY
Tubulin (Sus scrofa), sequence (P02554 whole entry, looked up): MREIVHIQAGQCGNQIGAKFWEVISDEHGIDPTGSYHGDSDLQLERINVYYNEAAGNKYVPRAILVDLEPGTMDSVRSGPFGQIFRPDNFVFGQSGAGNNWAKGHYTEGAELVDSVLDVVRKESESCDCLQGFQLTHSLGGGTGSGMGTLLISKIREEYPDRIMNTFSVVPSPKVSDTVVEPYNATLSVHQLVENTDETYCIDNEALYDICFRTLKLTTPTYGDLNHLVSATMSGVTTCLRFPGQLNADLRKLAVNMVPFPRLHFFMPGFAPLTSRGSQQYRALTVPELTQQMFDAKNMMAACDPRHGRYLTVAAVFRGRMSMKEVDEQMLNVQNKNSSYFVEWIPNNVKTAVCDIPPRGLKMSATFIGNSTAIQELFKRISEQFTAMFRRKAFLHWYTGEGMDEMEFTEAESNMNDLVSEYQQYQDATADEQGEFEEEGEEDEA

The term pIC50 denotes the negative decadic logarithm of the IC50, by convention in mol/L. The term pEC50 denotes −log10 of the EC50, conventionally taken in molar units. For the compound `O=C(COc1ccc(-c2nc3ccccc3c(=O)[nH]2)cc1)Nc1cccc(Cl)c1`, the Activity is given as -0.8% with Calu-1, 68% in the experiment on A549 [1] and 5.3% in the experiment with T47D [5]. Also, the outcome in the experiment with A549 [2] was inactive. For the same compound, at Cytochrome P450 1B1, the negative-log IC50 (pIC50) is under 5.30. Further, at Tubulin (Sus scrofa), the inhibition entry was “Dose-dependent effect”. Moreover, in the experiment on A549 [3], the Ratio is recorded as 0.6. This compound had a negative-log EC50 (pEC50) with T47D [4] of 6.12.
